B2AR ag = agonists of human beta-2 adrenergic receptor inducing internalization; P07550; Am2.2-beta2AR cells, FAP receptor internalization, flow cytometry; response, % (no concentration beside the values); actives 0.43% (n = 340,000); AID 504454;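 active means response above a set limit, near 3 SD of response in nonfluorescent compounds, cut at about 42% in these data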
Target sequence (P07550 whole entry, looked up): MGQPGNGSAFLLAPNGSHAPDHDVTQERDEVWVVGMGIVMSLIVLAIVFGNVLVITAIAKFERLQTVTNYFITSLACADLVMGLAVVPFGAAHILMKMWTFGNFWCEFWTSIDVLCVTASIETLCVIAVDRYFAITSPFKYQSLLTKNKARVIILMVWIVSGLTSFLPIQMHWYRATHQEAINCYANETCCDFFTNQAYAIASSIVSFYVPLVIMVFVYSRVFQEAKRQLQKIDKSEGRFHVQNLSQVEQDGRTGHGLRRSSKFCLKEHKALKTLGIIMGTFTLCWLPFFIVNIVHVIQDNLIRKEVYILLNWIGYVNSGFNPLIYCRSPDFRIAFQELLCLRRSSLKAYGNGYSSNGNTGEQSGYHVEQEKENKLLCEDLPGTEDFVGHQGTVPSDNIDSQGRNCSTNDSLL
T cell HTS = modulates CD8 T cell binding to vesicles; response (vesicle binding), % at 7 µM; AID 2052; actives 0.068% (n = 330,000); 2C CD8+ T cell-vesicle binding, flow cytometry; active compounds read low;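 active means response, share of CD8 T cells binding vesicles, and their 90th percentile fluorescence all below set limits, cut at about 80% in these data, passing the limit was not always enough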;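 further: values below 100% mean blocked vesicle binding to the CD8+ T cells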
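Incubation: binding step 1.5 h, 37 °C, antibody labelling 20 min, ice; system: murine 2C transgenic CD8+ T lymphocytes; technique: cytometric PE anti-B7-1 and Alexa647 anti-CD8 signals after 1% paraformaldehyde fixation; also added: QL9-charged Drosophila Ld/ICAM-1/B7-1 vesicles; control set: naked versus QL9-loaded vesicles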
rCAG RNA binder = r(CAG) repeat RNA binding; TO-PRO-1 dye displacement fluorescence; inhibition, % at 3 µM; actives 1.3% (n = 370,000); AID 651821;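 active means inhibition above the plate cutoff, the mean of all test compounds on that plate plus 3 SD, cut at about 35% in these data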;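 further: 0% = DMSO alone and 100% = 100 µM mitoxantrone as full dye displacement; higher means more dye released from RNA so lower well fluorescence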
Granule exo inh = blocks lytic granule exocytosis. inhibition, % at 10 µM. TALL-104 LAMP-1 surface exposure, flow cytometry; cells stimulated with thapsigargin and PMA. actives 0.66% (n = 360,000);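 active means inhibition above about 55%, limit read from the data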
MPTP inh = permeability transition pore inhibition | isolated mouse mitochondria, Ca2+ swelling absorbance, 30 min | inhibition, % at 10 µM | actives 1.4% (n = 360,000);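 active means inhibition of 50% or more, scaled per plate between neutral and stimulator controls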;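 further: 0% = DMSO wells given calcium and 100% = 1 mM EGTA wells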
V-ATPase pH = regulators of yeast V-ATPase proton transport; response, % at 10 µM; actives 0.37% (n = 350,000); S. cerevisiae, pHLuorin cytosolic pH fluorescence; in the data active means response mostly above about 7.3%, no sharp cut-off; inactive means mostly below about 5.4%; further: actives read high
MPTP counter = mitochondrial membrane potential, counter-screen. actives 78% (n = 5,000). shares compounds with MPTP inh. inhibition, % at 10 µM. isolated mitochondria, Rhodamine 123 fluorescence; in the data active means inhibition above about 22%;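 further: 0% = DMSO vehicle and 100% = positive control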
MPTP swell DR = MPTP inhibition, dose response swelling confirmation; shares compounds with MPTP inh; isolated mitochondria swelling, absorbance; IC50, µM; actives 58% (n = 780); in the data active means IC50 below about 20 µM
MPTP cs DR = MPTP inhibitor counter-screen activity, dose response; IC50, µM; isolated mitochondria counterscreen, fluorescence read-out; shares compounds with MPTP inh; actives 49% (n = 780); in the data active means IC50 below about 80 µM
Active calls of the source: *; i = inactive; · = no result given. This is a sample that favours compounds with a hit; in the whole collection about 3.8% have one here.

SMILES	B2AR ag	T cell HTS	rCAG RNA binder	Granule exo inh	MPTP inh	V-ATPase pH	MPTP counter	others
COc1ccccc1NC(=O)c1ccccc1Nc1ccccc1	-5	80	-2	-1	1	0	·
O=C(C(=O)N1CCC(CNC(=O)C2COc3ccccc3O2)CC1)c1cccs1 (configuration not stated)	·	·	1	·	·	·	·
Cc1ccc2[nH]c3c(N4CCN(Cc5ccccc5)CC4)ncnc3c2c1	21	618	-1	6	85*	2	68*
CC(=O)c1ccc(NC(=S)NCc2ccc(Cl)cc2Cl)cc1	2	147	11	-2	95*	0	94*
Nc1ccc2c(c1)N1CCN=C1S2	3	201	3	0	0	-6	·
CCOC(=O)N1CCN(C(=O)C[C@@H]2C(=O)N3CCCC4=C3[C@@]2(C(=O)OCC)CCC4)CC1	·	·	-2	·	·	·	·
CSc1nsc2nc(=O)c(/C=C3\C=Nc4ccccc43)c(N)n12	13	245	31	-1	8	4	·
CCc1ccc(C(C)NC(=S)NC2CCCCC2)cc1 (configuration not stated)	-5	413	·	2	4	2	·
OC(CN1CCN(c2cccc(C(F)(F)F)c2)CC1)c1c[nH]c2ccccc12 (configuration not stated)	3	392	2	0	53*	8	-22	MPTP swell DR=>100;MPTP cs DR=72*
[C-]#[N+][C@]12C(=O)[C@H](C=C(Cl)[C@@]1(C)C=C)C(C)(C)[C@H]1C(=O)N(C)c3cccc2c31	·	·	2	·	·	·	·
CC(C)C[C@H]1COc2cc(Br)ccc2S(=O)(=O)N1Cc1cn(Cc2ccc(F)cc2)nn1	·	·	1	·	·	·	·
CN1CC=C(c2ccccc2)N(c2ccc(Cl)cc2)C1=O	·	·	4	·	·	·	·
Oc1ccc2ccccc2c1N=Nc1ccc(F)cc1	5	172	5	-7	2	-1	·
O=C(NCCN1CCN(c2ccc([N+](=O)[O-])cc2)CC1)NCc1ccccc1	0	452	-1	21	65*	4	76*
CC(CNC(=O)COc1ccccc1)OC(=O)Nc1ccc(Cl)c(Cl)c1 (configuration not stated)	3	207	2	0	89*	2	88*
N#Cc1c(N)nc(Sc2ccc(Cl)cc2)c(C#N)c1-c1ccccc1Cl	-3	135	1	79*	76*	0	56*
CCc1ccc(Nc2n[n+](-c3ccccc3)c(-c3ccc(N(CC)CC)cc3)s2)cc1	i	279	-9	6	96*	-3	114*
CCCCCCc1cc2cc(C(=O)Nc3ccccc3)c(=O)oc2cc1O	22	237	1	10	73*	-7	13
CC(Oc1ccc(Cl)cc1Cl)C(=O)Nc1ccncc1 (configuration not stated)	-9	136	-2	0	77*	3	74*
COC(=O)[C@]12C[C@H](CC(=O)NCC3CCCCC3)C(=O)N(Cc3ccc4c(c3)OCO4)C1=C[C@H](C(C)C)O[C@@H]2C1CC1	·	·	4	·	·	·	·
CCOc1ccc(N(CC(=O)Nc2c(C)n(C)n(-c3ccccc3)c2=O)S(=O)(=O)c2ccc3c(c2)N(C(=O)C2CCC2)CC3)cc1	·	·	8	·	·	·	·
Cc1ccc(S(=O)(=O)Nc2nc3ccccc3nc2N2CCOCC2)cc1	-4	265	2	10	-1	-1	·
O=C(Nc1ccc([N+](=O)[O-])cc1)N1CCCCCC1	-1	300	1	-3	62*	-2	96*
CCOC(=O)C1=CCN(S(=O)(=O)c2ccc(Cl)cc2)C1c1cccc(F)c1 (configuration not stated)	·	·	1	·	·	·	·
CC1(C)Oc2ccc(C(=O)NCCCN3CCCC3)cc2NC1=O	·	·	4	·	·	·	·
SMILES	B2AR ag	T cell HTS	rCAG RNA binder	Granule exo inh	MPTP inh	V-ATPase pH	MPTP counter	others
CC(NCC(O)COc1ccc(Br)cc1)c1ccccc1 (configuration not stated)	42	503	1	-1	81*	3	-8	MPTP swell DR=5.5*;MPTP cs DR=>80
COc1cccc(COc2cc3ccccc3nc2C)c1	3	941	0	1	97*	5	94*
CC(C)n1cc(CN2CCC(C(=O)Nc3ccc(Oc4ccccc4F)cc3)CC2)cn1	6	350	-8	7	83*	3	14	MPTP swell DR=4.6*;MPTP cs DR=26*
COc1ccc(NS(=O)(=O)c2cccc(NC(=O)c3ccc(S(=O)(=O)N4CCCCCC4)cc3)c2)cc1	6	252	·	-1	84*	1	86*
Cc1ccc(Nc2ccc([N+](=O)[O-])cn2)cc1Cl	-5	228	13	39	75*	1	69*
O=S(=O)(c1ccc(Cl)c(NC(=S)Nc2ccccc2N2CCOCC2)c1)N1CCOCC1	-1	150	1	0	2	5	·
FC(F)(F)c1cc(-c2ccccc2)nc(N2CCCCC2)n1	-1	221	-1	-3	67*	-4	-2	MPTP swell DR=i;MPTP cs DR=>80
CN(c1ccccc1)S(=O)(=O)c1cccc(C(=O)NNC(=O)c2ccccc2)c1	-5	248	-2	-3	56*	-2	38*
CC1CCc2c(C(=O)Nc3nccs3)csc2C1 (configuration not stated)	-19	420	1	0	1	-1	·
O=C(NC(=S)Nc1cccc([N+](=O)[O-])c1)c1ccccc1	-5	354	1	9	2	-2	·
O=C(N/N=C/c1cc([N+](=O)[O-])ccc1O)c1cc(-c2ccccc2)nc2ccccc12	2	212	8	-7	98*	3	50*
CCCCN1CC(COCc2ccccc2)Oc2cccc(Oc3ccc(SC)c(C)c3)c2S1(=O)=O (configuration not stated)	·	·	4	·	·	·	·
S=C(NCc1cccc(Cl)c1)OC1CCC12CCC(c1ccccc1)CC2 (configuration not stated)	·	·	4	·	·	·	·
CCOc1cc(CNC2CCCC2)cc(Cl)c1OCc1ccccc1	12	182	4	19	68*	-3	-3	MPTP swell DR=3.1*;MPTP cs DR=49*
O=C(Nc1ccncc1)c1cccc(S(=O)(=O)N2CCc3ccccc32)c1	9	283	5	1	96*	0	94*
c1ccc(-c2nnc(-c3ccccc3)o2)cc1	-6	609	0	3	-2	-1	·
O=C(NC(NC(=S)Nc1ccc(Cl)cc1Cl)C(Cl)(Cl)Cl)c1cccc([N+](=O)[O-])c1 (configuration not stated)	8	377	13	-1	94*	-1	80*
CCOC(=O)[C@@]12CN(C(=O)OC(C)(C)C)CC=C1N(Cc1ccc(OC)cc1)C(=O)[C@H]2CC(=O)NCCc1ccccc1OC	·	·	0	·	·	·	·
CN(C)CCCN1c2ccccc2Sc2ccc(Cl)cc21	14	209	7	13	91*	3	-17	MPTP swell DR=5*;MPTP cs DR=>80
COc1cc([N+](=O)[O-])cc(/C=N/NC(=O)C(C)Nc2cccc(C)c2)c1O (configuration not stated)	-2	734	22	4	-1	0	·

Assay outcomes as filed in PubChem BioAssay.
